Source: PubChem (Johns Hopkins Ion Channel Center)
Most compounds without a hit are left out; they make up all but 3.5% or so of the library.
MrgX1 agonist: human MrgX1 receptor agonism, primary screen | Q96LB2 | MrgX1-HEK293 cells, Fluo-4 calcium fluorescence, agonist mode; stronger effect = higher value | B-score at 10 µM | 0.44% of 310,000 active;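 active = calcium response B-score plate-corrected fluorescence ratio at least 3 library SD, with starting fluorescence B-score inside 5 SD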
Target sequence (Q96LB2 whole entry, looked up): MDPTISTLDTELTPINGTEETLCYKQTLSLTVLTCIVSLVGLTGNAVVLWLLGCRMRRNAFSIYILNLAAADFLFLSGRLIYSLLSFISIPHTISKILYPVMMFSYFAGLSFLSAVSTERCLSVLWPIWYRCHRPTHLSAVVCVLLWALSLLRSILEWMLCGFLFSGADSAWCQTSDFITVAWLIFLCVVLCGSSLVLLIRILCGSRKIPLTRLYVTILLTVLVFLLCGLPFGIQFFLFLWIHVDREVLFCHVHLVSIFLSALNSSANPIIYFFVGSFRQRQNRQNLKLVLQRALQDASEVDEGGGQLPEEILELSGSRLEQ
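Assay system: MrgX1-expressing HEK293 cells / Amount: fifteen thousand cells per well / Doses: test compound in the initial addition of three / Timing: cells plated overnight, dye loaded 0.5 h 37 °C, 0.5 h room temperature / Technique: kinetic calcium dye fluorescence, Fluo-4 NW / Control set: positive and negative controls per plate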
RGS4 inh: inhibitors of human RGS4; HEK293 M3R/RGS4 inducible, Fluo-4 calcium flux; stronger effect = higher value; triggered by carbachol at its EC20; B-score at 10 µM; P49798; 0.45% of 310,000 active;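 active = B-score, a plate-corrected calcium signal, over three deviations above library mean, with baseline fluorescence within five deviations of library mean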;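 also: RGS4 expression induced by doxycycline in cells with stable M3 receptor; B-score is computed from the integrated fluorescence ratio over baseline after carbachol; higher B-score means a larger calcium signal and so more RGS4 inhibition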
Target sequence (P49798 whole entry, looked up): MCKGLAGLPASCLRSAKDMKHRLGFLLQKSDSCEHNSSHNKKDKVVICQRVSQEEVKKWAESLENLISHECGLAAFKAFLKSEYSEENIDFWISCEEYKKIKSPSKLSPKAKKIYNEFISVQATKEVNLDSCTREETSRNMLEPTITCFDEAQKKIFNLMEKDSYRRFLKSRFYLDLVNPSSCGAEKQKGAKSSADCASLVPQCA
RGS4 pot: potentiators or activators of RGS4. B-score at 10 µM. AID 463111. 0.92% of 310,000 active. HEK293 M3R/inducible RGS4, carbachol calcium flux Fluo4; stronger effect = lower value;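 active = B-score of the integrated calcium signal more than 4 SD below the library mean, with starting fluorescence not abnormally high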;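 also: negative B-score means reduced calcium response which marks RGS4 activation or potentiation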
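Assay system: HEK293 FlpIn-TREx cells, stable M3R, doxycycline-inducible RGS4 / Probe or stimulus: carbachol, ECmax concentration / Times: overnight RGS4 induction, 30 min dye load 37 °C, 20 min compound RT / Signal: kinetic calcium fluorescence imaging with Fluo4-AM dye, 2 µM / Measure: Agonist-evoked peak-minus-minimum fluorescence over baseline, integrated ratio, B score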
MrgX1 antagonist: human MrgX1 receptor antagonism, primary screen | Q96LB2 | MRGX1-HEK293 calcium flux, Fluo-4, BAM8-22 antagonism; stronger effect = lower value | B-score at 10 µM | 1.3% of 310,000 active | AID 588676;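 active = calcium-response B-score plate-corrected more than 3 library SD below zero, starting fluorescence within 5 deviations, no agonist response on first addition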;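 also: peak minus trough fluorescence over baseline after final BAM8-22 challenge near maximal dose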
MrgX1 PAM: human MrgX1 positive allosteric modulation, primary screen; Q96LB2; MrgX1-HEK293, Fluo-4 calcium flux, FDSS; stronger effect = higher value; B-score at 10 µM; 0.63% of 310,000 active; AID 588675;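 active = plate-corrected calcium response at least 3 library SD above typical, normal starting fluorescence, not activating the receptor alone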;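 also: compound read alongside a low EC10 to EC30 dose of BAM8-22 agonist; peak minus trough fluorescence over baseline measured at the second addition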
RGS4 act valid: confirmation of RGS4 activators; shares compounds with RGS4 pot; HEK293 M3R/RGS4 inducible, carbachol calcium flux Fluo4; 89% of 1,100 active; inhibition, % at 10 µM;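 active = inhibition above 3 SD of the buffer control wells, cut at about 41% in these data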;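 also: signal is the integrated peak-minus-minimum Fluo4 fluorescence over baseline ratio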
M3R Ca counter: counter-screen for RGS4 activators: effect in non-induced cells; shares compounds with RGS4 pot; HEK293 M3R non-induced RGS4, Fluo4 calcium flux; after carbachol challenge at its EC90; inhibition, % at 10 µM; 82% of 1,100 active; AID 602283;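 active = inhibition exceeding 3 SD of buffer-only control wells, cut at about 26% in these data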;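 also: percent drop in integrated peak-minus-baseline over baseline Fluo4 ratio after carbachol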
Each line names hits and unclear results; the compound was inactive in the other large screens (follow-up assays come after a bar, where shown).

NC(=O)N1c2ccccc2C=Cc2ccccc21	none
O=C(c1ccc(=O)n(Cc2ccc(Cl)c(Cl)c2)c1)N1CCOCC1	MrgX1 antagonist -7.4
Cc1cccc(N2CCN(C(=O)CSc3nc4ccccc4nc3N3CC(C)OC(C)C3)CC2)c1C (centres undefined)	RGS4 pot -8.09 | RGS4 act valid 85.0 | M3R Ca counter 83.8
O=C(CCNC(=O)C1CCN(S(=O)(=O)c2ccc(F)cc2)CC1)NCc1ccc(Cl)cc1	none
Cc1cc2oc(=O)cc(CN(C)Cc3ccccc3)c2cc1C(C)C	none
O=C(CC1Sc2ccccc2NC1=O)Nc1cccnc1 (centres undefined)	none
Cc1nc2sc(C)c(C)c2c(=O)o1	RGS4 pot -8.5 | RGS4 act valid inactive | M3R Ca counter inactive
CC(=O)c1ccc(NC(=S)NC(=O)/C=C/c2ccco2)cc1	none
Cc1ccc(C(CCN(Cc2ccccc2)C(=O)c2ccco2)c2ccco2)cc1 (centres undefined)	none
O=c1oc2ccccc2nc1/C=C(O)/C=C/c1ccc(F)cc1	none
S=C(N/N=C/c1ccco1)NC1CC2CCC1C2 (centres undefined)	none
c1ccc(Cn2c3ccccc3c3nnc(SCCN4CCCCC4)nc32)cc1	RGS4 pot -10.8 | RGS4 act valid 93.0 | M3R Ca counter 90.3
CN1CCCC(C#CC(O)(c2ccccc2)c2ccccc2)C1 (centres undefined)	RGS4 pot -11 | RGS4 act valid 94 | M3R Ca counter 92
CCOC(=O)c1cc(NC(=O)Cc2ccc(S(=O)(=O)N3CCOCC3)s2)cc(C(=O)OCC)c1	RGS4 pot -8 | RGS4 act valid 64.5 | M3R Ca counter 36.3
Cc1ccc(C)c(S(=O)(=O)N2CCCC2CNC(=O)C(=O)NCc2ccccc2C)c1 (centres undefined)	none
COc1ccc(S(=O)Cc2ccc(C(=O)N3CCN(c4cccc(C)c4C)CC3)o2)cc1 (centres undefined)	none
COc1cccc(CNC(=O)CCC2CCCN(c3cc(C)nc(N(C)C)n3)C2)c1 (centres undefined)	RGS4 pot -11.2 | RGS4 act valid 89.5 | M3R Ca counter 71.8
COc1ccc(-n2cccc2/C=C/[N+](=O)[O-])cc1	MrgX1 agonist 32.9
Cc1ccccc1NC(=O)c1cccc2nc3ccccc3nc12	RGS4 pot -7.8 | RGS4 act valid 86 | M3R Ca counter 59
O=C(CCCCCCC(=O)c1ccccc1)c1ccccc1	none
Cc1ccc(C)c(NC(=S)NCCSc2ccc(Cl)cc2)c1	none
CN(C)CC(=O)N1c2ccccc2Sc2ccc(Cl)cc21	RGS4 pot -8 | RGS4 act valid 91 | M3R Ca counter 69
CCc1sc(N(C(=O)Cc2ccccc2)c2ccccc2)nc1-c1ccccc1	none
COc1ccc(/C=N/NC(=O)C(=O)N2CCCC2)cc1OC	none
N=C1c2ccccc2CN1c1ccc(S(=O)(=O)N2CCCCC2)cc1	RGS4 pot -8.8 | RGS4 act valid 75 | M3R Ca counter 36
C#CCN1C(=O)S/C(=C/C=C/c2ccc(N(C)C)cc2)C1=O	MrgX1 antagonist -5.3 (no result: RGS4 inh, RGS4 pot)
O=C(CNC1CCCC1)Nc1ccc(N2CCCCCC2)cc1	RGS4 pot -8 | RGS4 act valid 84 | M3R Ca counter 36
COc1ccc2nc(CCN(C)C(=O)C3CCC(=O)N(Cc4cccc(F)c4)C3)[nH]c2c1 (centres undefined)	none
CSc1cccc(NS(=O)(=O)c2cc(Br)cnc2N)c1	RGS4 pot -7.7 | RGS4 act valid 92 | M3R Ca counter 98
COC(=O)c1ccccc1NC(=O)c1cn(-c2ccc(C)c(C)c2)c(=O)c2ccccc12	RGS4 pot -11.3 | RGS4 act valid 76.0 | M3R Ca counter 83.8
O=C(NNC(=O)c1ccccc1Cl)c1csc(N2CCOCC2)n1	none
O=C(NCCc1ccccc1)C(c1cccs1)N(C(=O)CCl)c1ccc(Cl)cc1 (centres undefined)	RGS4 pot -8.1 | RGS4 act valid 50.5 | M3R Ca counter inactive
O=C1Nc2ccc(Br)cc2C1=C1CCCCC1	RGS4 pot -8.74 | RGS4 act valid 36.5 | M3R Ca counter inactive
CC(C)(c1ccccc1)c1ccc(OCCn2cnc3ccccc3c2=O)cc1	RGS4 pot -8.8 | RGS4 act valid 90 | M3R Ca counter 58
Cc1cc2ncn(C(=O)c3c(-c4ccccc4Cl)noc3C)c2cc1C	RGS4 pot -11 | RGS4 act valid 94 | M3R Ca counter 79
CC(C)CCNC(=O)CCCc1ccccc1	none
C=CCn1c(SCC(=O)N2CCc3ccccc3C2)nc2sc(C)c(C)c2c1=O	RGS4 pot -7.89 | RGS4 act valid 85.0 | M3R Ca counter 58.3
On1c2c(c3c4nonc4ccc31)CCCC2	MrgX1 agonist 27
COc1ccc(-c2csc(NC(=O)C3CCN(C(=O)c4ccc(F)cc4)CC3)n2)cc1OC	none
COc1cccc(CN(C)C(=O)c2cc(-c3ccc(OC)c(OC)c3)nc3ccccc23)c1	RGS4 pot -9.81 | RGS4 act valid 66.5 | M3R Ca counter 28.3
COC(=O)c1ccc(C(=O)OC)c(NC(=O)COC(=O)CC2CC3CCC2C3)c1 (centres undefined)	RGS4 pot -9.7 | RGS4 act valid 90.0 | M3R Ca counter 32.8
Cc1c(C(=O)N2CCN(c3ccc(F)cc3)CC2)sc2ncnc(N3CCN(c4ccccn4)CC3)c12	RGS4 pot -8.9 | RGS4 act valid 92 | M3R Ca counter 84
CCN1/C(=C/C=C/C=C/c2sc3ccccc3[n+]2CC)Sc2ccccc21	none
COc1ccc(C2=NOC(C(=O)NCCN3CCOCC3)C2)cc1 (centres undefined)	none
C=CCSC(=C(C#N)C#N)c1cc2c([nH]1)CCCC2	RGS4 pot -9.2 | RGS4 act valid 89.5 | M3R Ca counter 31.8
COC(=O)c1ccc(NC(=O)Cn2nnc(-c3cccs3)n2)cc1	none
CN(Cc1ccc(F)cc1)C(=O)C(c1ccccc1)c1ccccc1	RGS4 pot -9.13 | RGS4 act valid 82.5 | M3R Ca counter 83.8
C=C1c2cc(C)ccc2NC(=O)N1c1ccc(C)cc1	none
